Test results reported in ChEMBL document CHEMBL4513216, “Probing the Open Global Health Chemical Diversity Library for Multistage-Active Starting Points for Next-Generation Antimalarials” (ACS Infect Dis, 2020).

Experiment: Toxicity liver stage against HepG2, at 10uM
Format: cell-based
Parameters: test concentration 10 uM, cell line HepG2-A16-CD81EGFP
Conditions: human, HepG2-A16-CD81EGFP cells; read-out: INHIBITION
Outline: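 Uninfected HepG2-A16-CD81EGFP cells, 3 × 10^3 per well, 1536-well, plated on prespotted compound at 10 μM final, parasite-free screening media added to match infected plates; puromycin 10 μM positive, DMSO 0.5% negative; run in parallel with 48 h PbLuc assay at 37 °C, 5% CO2; viability by CellTiter-Glo luminescence, normalized to controls.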

Going from Cc1nnc(NCc2cccc(OCC3CCCO3)c2)c(C#N)c1C (stereo not given) to Cc1cc(C[C@@H]2COC[C@H]2NCc2ccc(C)c(C)c2)on1, the cytotoxicity at 10 µM rises from -33.8% to 8.1%.

Compared with Cc1csc(NC(=O)CN(C)CCOc2cccc(F)c2)n1, CCc1csc(NC(=O)NCc2ccccn2)n1 is lower in cytotoxicity at 10 µM: 0.115% for the first, -4.61% for the second.

First: COc1ccc(CNC[C@H]2COCc3nc4cc(F)ccc4n32)cn1
Second: COc1cccc(CN2CCCC2c2cccc(F)c2)c1OC (stereo not given)
The cytotoxicity at 10 µM of the first is lower: 0.734% for the first, 6.01% for the second.

Going from CCS(=O)(=O)c1ccc2oc([C@H]3CCN(Cc4ccncc4)C3)nc2c1 to O=S1(=O)NC(C2CCN(Cc3ccncc3)CC2)Nc2ccccc21 (stereo not given), the cytotoxicity at 10 µM falls from 23.7% to -19.3%.

Compared with O=C1CO[C@H]2CN(S(=O)(=O)c3ccccc3)C[C@H]2N1Cc1ccccn1, Cc1ccc(CC2COCCN(S(=O)(=O)c3ccccc3)C2)nc1 (stereo not given) is lower in cytotoxicity at 10 µM: -1.11% for the first, -4.48% for the second.

Going from Cc1cc2nc(CO[C@H]3CN(C)C[C@H]3F)[nH]c2cc1C to COc1cccc(F)c1CN1CCC(c2nccc(C)n2)C1 (stereo not given), the cytotoxicity at 10 µM rises from 2.78% to 5.29%.

First: N#Cc1cnc(N2CCC3(CC2)OCCO3)nc1N
Second: Cc1nc(N)nc(C)c1CC(=O)N1CCC2(CC1)OCCCC2O (stereo not given)
The cytotoxicity at 10 µM of the first is higher: 3.51% for the first, -1.8% for the second.

First: CN(C)CCN(C)c1cc(N2CCN(c3ccccn3)CC2)ncn1
Second: CN(C)CCn1ccnc1C1CCCN(C(=O)CCc2cccnc2)C1 (stereo not given)
The cytotoxicity at 10 µM of the first is higher: 1.23% for the first, -3.64% for the second.

Compared with CCOC(=O)N1[C@@H](c2ccco2)[C@@H](CO)C[C@]12CCCCNC2=O, CC1Oc2c(cccc2C(=O)N2CCCCCC2)NC1=O (stereo not given) is lower in cytotoxicity at 10 µM: 0.644% for the first, -6.81% for the second.

First: O=C(CCC(=O)N1CCc2[nH]c3ccccc3c2C1)NCc1ccco1
Second: O=C(CCNS(=O)(=O)c1ccccc1)NCc1ccoc1
The cytotoxicity at 10 µM of the first is higher: 3.59% for the first, -0.886% for the second.

Compared with CC(C)C1SCC(=O)Nc2c1c(O)nn2C1CCCC1 (stereo not given), Cc1cc2n(n1)[C@@H](C(F)(F)F)C[C@@H](C1CCCN(C(=O)C(C)C)C1)N2 (stereo not given in full) is lower in cytotoxicity at 10 µM: 1.4% for the first, -22.1% for the second.

Going from CN1C(=O)c2cccc(NC(=O)c3cccc(S(C)(=O)=O)c3)c2C1=O to Cc1ccc(OCC(=O)NS(=O)(=O)c2cccnc2)cc1C, the cytotoxicity at 10 µM rises from -7.75% to 4.36%.

Compared with O=C(N1CCCC1)N1C[C@@H]2CCNC[C@@H]21, O=C(C1CCC2(CCN(CC3CCOCC3)CC2)O1)N1CCCC1 (stereo not given) is higher in cytotoxicity at 10 µM: 0.375% for the first, 1.91% for the second.

First: CN(C)C(=O)C1CCC2(CCN(Cc3ccc4ccccc4n3)CC2)O1 (stereo not given)
Second: N[C@@H]1c2ccccc2C2(CCN(C(=O)c3ccc(CO)o3)CC2)[C@H]1O
The cytotoxicity at 10 µM of the first is higher: 5.09% for the first, 3.92% for the second.

Going from Cc1csc(CN2CCC[C@]3(C[C@H](OCC4CC4)CO3)C2)n1 to c1ccc(CO[C@@H]2CO[C@@]3(CCN(Cc4ccccn4)C3)C2)nc1, the cytotoxicity at 10 µM rises from -141% to -9.62%.

First: Cc1nc(CN2C[C@@H]3CN(C(=O)c4ccoc4C)C[C@@H]3C2)cs1
Second: CCn1nc(C)cc1C(=O)N1C[C@@H]2C[C@@H](C)O[C@@H]2C1
The cytotoxicity at 10 µM of the first is lower: -144% for the first, 5.53% for the second.

Going from O=C(NCc1cnc2n1CCN(c1ncc(F)cn1)CC2)C1CCC1 to Cc1cncnc1C1CCN(C(=O)C2(C)CCCCN2C)CC1 (stereo not given), the cytotoxicity at 10 µM rises from -0.881% to 1.06%.

Going from O=C(c1ccnn1COc1ccc(Cl)cc1)N1CCCC1 to CN1CCN(C(=O)c2nnc3ccc(Cl)cc3n2)CC1, the cytotoxicity at 10 µM rises from -2.34% to 6.28%.

Going from CCc1oc2ccc(NS(=O)(=O)CC)cc2c1C(=O)OC to CCc1nc(CCNC(=O)Nc2ccc(C(=O)NC)cc2C)cs1, the cytotoxicity at 10 µM rises from 5.05% to 27.7%.

Compared with Cc1nccc(N(C)Cc2ncc(-c3ccccc3C(=O)O)s2)n1, O=C(Cc1ccccc1)NCc1ncc(-c2ccccc2C(=O)O)cn1 is lower in cytotoxicity at 10 µM: 1.31% for the first, -1.89% for the second.

Compared with O=C(Cc1cccnc1)N1CCC(c2nnc(-c3ccccn3)o2)CC1, CC(O)C(=O)N1CCC(c2[nH]ncc2-c2ccccc2)CC1 (stereo not given) is lower in cytotoxicity at 10 µM: 0.91% for the first, -2% for the second.

Compared with Cc1n[nH]c(C)c1S(=O)(=O)N1CCC(Oc2ccccc2F)CC1, COc1ccccc1OC1CN(C(=O)Cc2c(C)nc(N)nc2C)C1 is lower in cytotoxicity at 10 µM: 1.22% for the first, 0.866% for the second.

Going from CNC(=O)C1CCCN(C(=O)c2ccccc2-n2cc(CN)cn2)C1 (stereo not given) to CCC(=O)NC1CCCN(c2cncc(OCc3ccccc3)n2)C1 (stereo not given), the cytotoxicity at 10 µM rises from -2.3% to -2.08%.

Compared with Cc1c(CN2CCCC2(C)C(=O)NC2CCCC2)cnn1C (stereo not given), CC(C)OC[C@H]1CCC[C@]12CN(S(=O)(=O)c1cn(C)cn1)CCO2 is higher in cytotoxicity at 10 µM: 1.05% for the first, 5.19% for the second.

Going from C[C@@H]1C[C@H](C(F)(F)F)n2nc(C3CCN(S(C)(=O)=O)CC3)cc2N1 to Cc1cc(S(=O)(=O)N2C[C@H](C3CC3)[C@@H](N)C2)c(C)s1, the cytotoxicity at 10 µM rises from -16.9% to -2.36%.

First: CNC(=O)Cn1ccc2ccc(NC(=O)C(C)C)cc21
Second: COc1ccc(C(C)NCCc2ccc(NC(C)=O)cc2)c(OC)c1 (stereo not given)
The cytotoxicity at 10 µM of the first is lower: 0.153% for the first, 4.49% for the second.

Going from O=C(COCCOc1ccccc1)NC1CCN(c2ncccn2)CC1 to O=C(Cn1cccnc1=O)NCc1cccnc1OCC(F)(F)F, the cytotoxicity at 10 µM falls from -4.9% to -11.9%.

Going from CCc1nnc2n1CCN(C(C(N)=O)c1ccc(F)cc1)C2 (stereo not given) to CCc1nnc2n1CCN(C(=O)c1cc3ccc(F)cc3nc1C)C2, the cytotoxicity at 10 µM falls from -8.13% to -9.37%.

Going from CN(CCCn1cnc2c(N)ncnc21)Cc1ccccc1 to Cc1cc(N(C)CCC(O)c2ccccc2)n2nccc2n1 (stereo not given), the cytotoxicity at 10 µM rises from -4.87% to -2.84%.

Compared with Cn1nnnc1SCC1(O)CCCCC1, C1CCC(c2nn3c(C4CCCO4)nnc3s2)C1 (stereo not given) is higher in cytotoxicity at 10 µM: 1.06% for the first, 8.51% for the second.

First: O=C1CCN(C(=O)NCCc2c[nH]c3ccc(Cl)cc23)CCN1
Second: O=c1[nH][nH]cc1-c1ccnc(NCCN2CCCCC2)n1
The cytotoxicity at 10 µM of the first is higher: 4.26% for the first, -10.4% for the second.

First: CCOCCNC(=O)Nc1ccc(OCc2noc(C3CC3)n2)cc1
Second: CN(C)c1ncc(-c2ccc(NC(=O)[C@@H]3CCCCN3)cc2)cn1
The cytotoxicity at 10 µM of the first is higher: 6.48% for the first, -7.94% for the second.

First: COc1ccc(S(=O)(=O)Nc2cccnc2-n2cncn2)cc1C
Second: O=C1CCCc2cc(S(=O)(=O)NCc3ccccn3)ccc2N1
The cytotoxicity at 10 µM of the first is lower: -6.87% for the first, 2.41% for the second.

First: CNS(=O)(=O)c1ccccc1N1CCN(C(C)C(=O)OC)CC1 (stereo not given)
Second: CC(C)N(CC(N)=O)C(=O)c1cc(F)ccc1N1CCN(C)CC1
The cytotoxicity at 10 µM of the first is lower: 0.375% for the first, 7.66% for the second.

Going from CCc1n[nH]c(C2CN(C(=O)CCOCC(F)(F)F)CCO2)n1 (stereo not given) to CCc1n[nH]c(C2CN(CC(=O)NCCc3ccsc3)CCO2)n1 (stereo not given), the cytotoxicity at 10 µM falls from 10.4% to -11%.

First: CCn1ncc2c1CCCC2NCc1ccc2c(c1)OCCO2 (stereo not given)
Second: CCN(Cc1ccc2c(c1)OCCO2)C(=O)NC(C)Cn1ccnc1 (stereo not given)
The cytotoxicity at 10 µM of the first is lower: -9.12% for the first, -2.79% for the second.

First: Cc1ccc(C(=O)NCC(c2cnn(C)c2)N(C)C)c(O)c1 (stereo not given)
Second: CC(C)c1cccc(-n2cc(O)c(C(=O)NCCCn3cccn3)n2)c1
The cytotoxicity at 10 µM of the first is lower: -7.93% for the first, -1.59% for the second.

Compared with O=C(CN1CCC(OCC2CCCO2)CC1)NCC(F)(F)F (stereo not given), CC(C)(CN1CCC(Cc2cccc(C(=O)O)c2)C1)N1CCOCC1 (stereo not given) is higher in cytotoxicity at 10 µM: -1.2% for the first, 3.98% for the second.

First: COc1ccccc1C(=O)N1CCN(CCc2scnc2C)CC1
Second: O=C(CCCc1nnc(-c2ccccc2)o1)N1CCN(CCO)CC1
The cytotoxicity at 10 µM of the first is higher: 1.79% for the first, -6.31% for the second.

Going from CC(C)CC(CC(C)C)NC(=O)c1ccn(C)c(=O)c1 to CCc1[nH]c2c(CNC(=O)[C@@H]3CCCN3C)cc(C)cc2c1C, the cytotoxicity at 10 µM falls from -0.717% to -3.33%.

Going from C=C(C)CN(CC)Cc1nc(C(C)(C)C)no1 to CCc1cc(CN(C)Cc2nc(-c3sccc3C)oc2C)on1, the cytotoxicity at 10 µM rises from -4.57% to -3.81%.

First: CN(Cc1nnn(CC2CC2)n1)C(=O)c1ccccc1
Second: O=C(Cn1nc2ccccc2n1)N1CCCn2cncc2C1
The cytotoxicity at 10 µM of the first is lower: 0.889% for the first, 1.87% for the second.

First: CC(O)CN1CCN(C(=O)CN(C)c2ccc(Cl)cn2)CC1 (stereo not given)
Second: CC(C)N(C)Cc1nnc2n1CCN(Cc1ccncc1)CC2
The cytotoxicity at 10 µM of the first is higher: -1.95% for the first, -2.42% for the second.

Going from CCN(CC)C(=O)c1ccc(NC(=O)CNc2ccc(Br)cc2F)cc1 to Cc1[nH]c2c(F)cccc2c1CC(=O)NCCCc1csc(N)n1, the cytotoxicity at 10 µM falls from 4.52% to -3.57%.

Going from O=C(Nc1cnn(CC(=O)N2CCCCO2)c1)c1ccsc1 to O=C(O)[C@]12CCCN(Cc3ccsc3)C[C@H]1CN(c1ccccn1)C2, the cytotoxicity at 10 µM falls from -1.23% to -139%.

First: Cc1nccc(N2CCCC(c3nnc(Cn4ccnc4C)n3C)C2)n1 (stereo not given)
Second: COC(=O)N1CCC(c2nnc(Cn3ccnc3)n2C)CC1
The cytotoxicity at 10 µM of the first is higher: -2.04% for the first, -110% for the second.

Compared with COCC(=O)N1CCc2[nH]nc(-c3ccc4c(c3)OCO4)c2C1, Cc1c(CN2CCc3[nH]cnc3C2C(=O)O)[nH]c2ccc(F)cc12 (stereo not given) is higher in cytotoxicity at 10 µM: -137% for the first, -4.23% for the second.

Going from O=C(O)CC1COCCN1C(=O)C1(c2ccc(Cl)cc2)CCC1 (stereo not given) to O=C(NCc1ccc(Cl)cc1)C1=NOC2(CCNC2)C1 (stereo not given), the cytotoxicity at 10 µM rises from -17.8% to -4.21%.

First: CN(C)c1ccc(C2CC(=O)Nc3c2cnn3Cc2ccco2)cc1 (stereo not given)
Second: Cc1csc2nc3n(c(=O)c12)CCN(Cc1ccccn1)CC3
The cytotoxicity at 10 µM of the first is higher: -3.08% for the first, -18.2% for the second.

First: CN(CC1CCOC1)S(=O)(=O)c1cccc(C(=O)N2CCOCC2)c1 (stereo not given)
Second: O=S(=O)(C1CC1)N1CCOC2(CCCN(Cc3ccccn3)C2)C1 (stereo not given)
The cytotoxicity at 10 µM of the first is lower: -13.3% for the first, -0.78% for the second.

First: CC(=O)N1C[C@H]2CNC[C@@]2(C(=O)NCCOc2ccccc2F)C1
Second: COCc1ccccc1CNc1cc(N2CCCC2CO)ncn1 (stereo not given)
The cytotoxicity at 10 µM of the first is higher: 2.8% for the first, -1.81% for the second.

First: Cc1nc2ccccc2c(=O)n1CCC(=O)N1CCCCCC1
Second: CCCn1nc2c(cc1=O)CN(Cc1nnc(C3CC3)o1)CC2
The cytotoxicity at 10 µM of the first is lower: -6.57% for the first, 2.11% for the second.

Going from CC(C)Cc1noc(CN2CCOCC2)n1 to CC(C)C(=O)N1CC2(CCN(CC(C)(C)C)CC2)C1, the cytotoxicity at 10 µM falls from -2.27% to -5.28%.

Going from Cc1cnn(CCNCc2csc(-c3cccs3)n2)c1 to Cc1n[nH]c(C)c1NC(=O)CN1CCc2c(nc(C3CC3)n2C)C1, the cytotoxicity at 10 µM rises from -9.91% to -3.15%.

First: Cc1nc(O)cc(C2(C)CCCNC2)n1 (stereo not given)
Second: O=C(Nc1cccnc1)[C@H]1CO[C@H]2CCNC[C@H]2C1
The cytotoxicity at 10 µM of the first is lower: 2.98% for the first, 9.24% for the second.
